Compound activity (PubChem)
Scp1 inh – blocks human Scp-1 phosphatase activity. Q9GZU7. Recombinant Scp1, phosphopeptide, malachite green phosphate absorbance. inhibition, % at 20 µM. actives 0.88% (n = 340,000). AID 493091;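 active = inhibition above about 50% at 20 µM, limit read from the data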;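 also: plate controls were DMSO wells with enzyme for no effect and wells lacking enzyme for full effect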
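System: SCP-1 catalytic domain; Reagent: Phospho 17-mer peptide substrate; Doses: one concentration, 20 µM, with 1.0% DMSO; Incubation: 45 min room-temperature reaction, 5 min colour, 30 min stabiliser; Signal: Phosphate-binding colour reagent, absorbance read at 630 nm.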
DNMT1 inh – inhibitors of human DNMT1; P26358; DNMT1 molecular beacon, Hinp1I cleavage, fluorescence; inhibition (reported as % activation of signal), % at 10 µM; actives 0.83% (n = 360,000); in the data active = inhibition above about 50%
LMPTP block – LMPTP (human) inhibition | P24666 | inhibition, % at 20 µM | recombinant LMPTP-A, OMFP fluorogenic substrate, fluorescence intensity | actives 0.22% (n = 360,000);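 active = compounds that cut the enzyme signal by at least half of the control window in the single-dose screen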;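 also: plate controls were DMSO wells with enzyme plus substrate for no effect and substrate without enzyme for full effect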
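Test system – LMPTP-A phosphatase enzyme · Quantity – 0.625 nM LMPTP-A final · Reagent – OMFP substrate, 400 µM final · Dosing – one test concentration per compound, 20 µM, with 3% DMSO overall · Timing – 50 min enzyme reaction at room temperature, protected from light · Detection – fluorescence intensity · Controls – substrate-only low control, DMSO enzyme-plus-substrate high control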
GRK2 inh – blocks RNA aptamer binding to human GRK2; bead flow cytometry, FAM-aptamer displacement from GRK2; actives 0.59% (n = 330,000); inhibition of aptamer binding, % at 10 µM;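 active = inhibition of aptamer binding above 40%, roughly 3 SD of noise, on plates passing a quality check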;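 also: median bead fluorescence of bound FAM aptamer so fluorescent compounds give negative values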
Target sequence (P25098 whole entry, looked up): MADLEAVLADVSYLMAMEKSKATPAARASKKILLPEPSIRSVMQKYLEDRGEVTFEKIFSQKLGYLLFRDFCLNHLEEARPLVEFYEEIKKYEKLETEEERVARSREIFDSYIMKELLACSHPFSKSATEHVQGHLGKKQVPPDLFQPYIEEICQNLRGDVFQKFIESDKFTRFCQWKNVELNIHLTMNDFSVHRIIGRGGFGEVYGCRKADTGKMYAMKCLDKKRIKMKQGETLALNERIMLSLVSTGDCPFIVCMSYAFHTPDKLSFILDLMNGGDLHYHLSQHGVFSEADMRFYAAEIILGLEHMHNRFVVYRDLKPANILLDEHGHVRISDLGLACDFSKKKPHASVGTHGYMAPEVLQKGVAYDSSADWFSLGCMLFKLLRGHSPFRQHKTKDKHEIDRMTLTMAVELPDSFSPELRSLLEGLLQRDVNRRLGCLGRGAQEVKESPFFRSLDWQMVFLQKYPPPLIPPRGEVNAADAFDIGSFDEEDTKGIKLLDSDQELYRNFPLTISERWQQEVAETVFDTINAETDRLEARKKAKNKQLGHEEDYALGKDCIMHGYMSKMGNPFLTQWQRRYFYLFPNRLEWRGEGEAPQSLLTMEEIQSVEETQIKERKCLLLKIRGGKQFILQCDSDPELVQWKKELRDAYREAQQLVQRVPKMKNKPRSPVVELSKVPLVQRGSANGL
STEP inh – blocks human striatal-enriched tyrosine phosphatase; P54829; recombinant STEP, OMFP fluorogenic substrate, fluorescence; inhibition, % at 20 µM; actives 0.25% (n = 360,000);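 active = inhibition at 20 µM, scaled per plate between control wells, above about 37%, limit read from the data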;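 also: 0% = DMSO with enzyme and substrate and 100% = substrate only without enzyme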
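System: STEP (striatal-enriched tyrosine phosphatase) enzyme, cell-free; medium: Bis-Tris pH 6.0 buffer with DTT, detergent; dosing: 20 µM, 1% DMSO; times: reaction 20 min, ambient temperature; detection: fluorescence, 480/540 nm; read-out basis: normalized % inhibition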
SUMO1 PPI mod – alters human SUMO1 binding to SIM partners; inhibition, % at 20 µM; actives 0.33% (n = 360,000); SUMO1 binding to a labelled peptide, TR-FRET, 1 h; in the data active = inhibition above about 37%
Scp1 confirm – Scp-1 (human) inhibition, single-dose confirmed | shares compounds with Scp1 inh | recombinant SCP-1 catalytic domain, phosphate release, malachite green absorbance | inhibition, % at 20 µM | actives 61% (n = 2,500) | AID 540281;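 also: plate controls were DMSO with enzyme for no effect and buffer wells lacking enzyme for full effect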
Scp-1 MG ctr – colorimetric interference in Scp-1 counter-screen. shares compounds with Scp1 inh. Colorimetric interference counterscreen, malachite green absorbance 630 nm. apparent inhibition (interference), % at 20 µM. 2,500 tested, under 10 active;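 also: compounds added after enzyme reaction finished so only phosphate colour detection is probed; plate controls were DMSO wells with completed Scp-1 reaction for no effect and substrate wells lacking enzyme for full effect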
Scp1 DSF – validation of human Scp-1 inhibitors by thermal shift binding; actives 25% (n = 1,500); AID 540329; shares compounds with Scp1 inh; thermal shift relative to vanadate control, % at 40 µM; Recombinant SCP1, Sypro Orange thermal shift Tm;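 active = substances whose mean melting-temperature shift, as a percentage of the reference inhibitor's shift, reaches about 5.3%, limit read from the data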;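 also: 0% = Tm of DMSO wells and 100% = Tm with sodium orthovanadate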
Numbers without * were called inactive. Rows were chosen to be rich in hits. Some 2.2% of all compounds tested hit in one or more screens of this group.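 The calls were made as follows, unless noted: active = inhibition of at least 30% at 20 µM; inactive = the rest.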

`C(=C\c1ccccc1)/CN1CCN(C(c2ccccc2)c2nnnn2Cc2ccccc2)CC1` (stereo not drawn) gave DNMT1 inh -9.0, LMPTP block -0.4, STEP inh 1.3 and SUMO1 PPI mod -0.1.
For CC(C)CCN1C(=O)c2ccccc2C1c1nnnn1C(C)C (stereo not drawn) the results were LMPTP block -0.6 and SUMO1 PPI mod -1.9.
Screening CC[N+](C)(CC)CCC(c1ccccc1)C1CCCCC1 (stereo not drawn) returned Scp1 inh 96.4*, DNMT1 inh 3.2, LMPTP block -1.1, GRK2 inh 2.0, STEP inh 1.4, SUMO1 PPI mod -3.8, Scp1 confirm 96.5*, Scp-1 MG ctr -0.8 and Scp1 DSF -8.5.
CC(=O)Nc1cc(-c2cccc(NS(C)(=O)=O)c2)cn2c(-c3cccc(C(F)(F)F)c3)cnc12 was read as DNMT1 inh -5.5, LMPTP block 4.5, STEP inh -0.9 and SUMO1 PPI mod 2.0.
`COc1ccc(OC)c(CN2C(=O)CSCC2(C)C(=O)NC(C)C)c1` (stereo not drawn) gave LMPTP block -0.7 and SUMO1 PPI mod 0.7.
For COc1cc(/C=C(\C#N)C(=O)NCc2ccccc2)ccc1OCc1ccc(C(=O)O)cc1 the results were Scp1 inh 2.5, DNMT1 inh 0.2, LMPTP block 0.0, GRK2 inh 0.0, STEP inh -1.0 and SUMO1 PPI mod -10.2.
C=CCN1C(=O)C(=Cc2ccc3c(c2)CCC3)SC1=S was read as DNMT1 inh -7.4, LMPTP block -0.6, STEP inh 2.5 and SUMO1 PPI mod -4.6.
`Cc1ccc(-c2cc(C(=O)N/N=C/c3ccc(Cl)cc3)n[nH]2)o1` gave Scp1 inh 64.8*, DNMT1 inh 1.8, LMPTP block 2.1, GRK2 inh 0.0, STEP inh 4.7, SUMO1 PPI mod -6.5, Scp1 confirm 87.7*, Scp-1 MG ctr -7.3 and Scp1 DSF -11.5.
`COc1cccc(/C=C/c2n[nH]c(=O)c(C#N)c2C)c1` gave Scp1 inh -5.2, DNMT1 inh -1.6, LMPTP block -2.9, GRK2 inh 2.0, STEP inh -2.9 and SUMO1 PPI mod -34.1.
O=C1NCCCC2c3c(cc(Br)c(O)c3Br)OC12N1CCCCC1 (stereo not drawn) was read as Scp1 inh 57.1*, DNMT1 inh 1.3, LMPTP block 1.0, GRK2 inh 1.0, STEP inh -2.2, SUMO1 PPI mod 4.3, Scp1 confirm -9.0 and Scp-1 MG ctr -20.2.
For CCN1/C(=C\C(C)=O)Sc2ccc(OC)cc21 the results were Scp1 inh 95.6*, DNMT1 inh 3.8, LMPTP block -2.0, GRK2 inh 0.0, STEP inh 1.5, SUMO1 PPI mod -4.8, Scp1 confirm 9.5 and Scp-1 MG ctr -4.9.
Cc1cccc(C)c1-n1cccc1/C=C1/C(=N)N2C(=NC1=O)SN=C2S(C)(=O)=O was read as Scp1 inh 2.6, DNMT1 inh -4.5, LMPTP block 1.8, GRK2 inh 6.0, STEP inh -2.9 and SUMO1 PPI mod -1.3.
For CN(C)CCOC(=O)C1(c2ccccc2)CCCC1 the results were Scp1 inh -4.2, DNMT1 inh -1.0, LMPTP block -1.8, GRK2 inh 1.0, STEP inh -2.9 and SUMO1 PPI mod -2.0.
CCOC(=O)Cc1csc(NC(=O)Cc2ccc(Br)cc2)n1 was read as Scp1 inh 54.2*, DNMT1 inh -1.6, LMPTP block -0.4, GRK2 inh 0.0, STEP inh -0.8, SUMO1 PPI mod -1.9, Scp1 confirm -23.5 and Scp-1 MG ctr -18.9.
For O=C1/C(=C\c2cccc(O)c2O)SC(=S)N1Cc1ccccc1 the results were Scp1 inh -19.6, DNMT1 inh -22.2, LMPTP block 3.8, GRK2 inh 3.0, STEP inh 18.3 and SUMO1 PPI mod -10.7.
CSc1nnc(-c2cc[n+](C)cc2)n1CCO was read as Scp1 inh 66.1*, DNMT1 inh 6.9, LMPTP block -5.0, GRK2 inh 0.0, STEP inh -4.3, SUMO1 PPI mod -2.0, Scp1 confirm 9.7 and Scp-1 MG ctr -7.9.
`Cc1nc2cc(OC3(C)CCN(Cc4ccc(OC(F)(F)F)cc4)C3)ccc2s1` (stereo not drawn) gave DNMT1 inh 14.2, LMPTP block 1.7, STEP inh -1.5 and SUMO1 PPI mod -1.1.
Screening COc1ccc(C#Cc2c(-c3ccccc3)n(C)c3ccccc23)cc1 returned Scp1 inh -3.0, DNMT1 inh -9.6, LMPTP block 2.8, GRK2 inh 1.0, STEP inh -1.1 and SUMO1 PPI mod -4.5.
Screening CCS(=O)(=O)N1CCN(C(=O)c2ccc3nc(C)c(N(C)C(=O)CCc4ccccc4)n3c2)CC1 returned DNMT1 inh 4.1, LMPTP block -4.0, STEP inh 0.3 and SUMO1 PPI mod 2.6.
Cc1ccc(NC(=O)/C=C/c2ccco2)nc1 was read as Scp1 inh 62.9*, DNMT1 inh 11.4, LMPTP block 0.4, GRK2 inh 10.0, STEP inh -3.0, SUMO1 PPI mod -10.5, Scp1 confirm 33.6*, Scp-1 MG ctr -15.1 and Scp1 DSF -5.2.
For Cc1cc(NC(=O)CSCC(=O)N(c2cccc(Cl)c2)C(C(=O)NC2CCCCC2)c2ccc(O)c(O)c2)no1 (stereo not drawn) the results were Scp1 inh 50.3*, DNMT1 inh 7.5, LMPTP block -0.7, GRK2 inh 28.0, STEP inh -1.5, SUMO1 PPI mod 6.1, Scp1 confirm 5.7 and Scp-1 MG ctr -14.8.
O=C1Nc2ccccc2/C1=N/N=C/c1ccc(-c2ccc([N+](=O)[O-])cc2)o1 was read as Scp1 inh 75.1*, DNMT1 inh 36.4, LMPTP block 0.3, STEP inh 15.9, SUMO1 PPI mod -12.3, Scp1 confirm 36.3*, Scp-1 MG ctr -14.0 and Scp1 DSF 5.6*.
